LMPTP inh: LMPTP (human) inhibition | inhibition, % at 20 µM | AID 651560 | 360,000 tested, 0.22% active | recombinant LMPTP-A, OMFP fluorogenic substrate, fluorescence intensity | P24666;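 active means compounds that cut the enzyme signal by at least half of the control window in the single-dose screen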
Target sequence (P24666 whole entry, looked up): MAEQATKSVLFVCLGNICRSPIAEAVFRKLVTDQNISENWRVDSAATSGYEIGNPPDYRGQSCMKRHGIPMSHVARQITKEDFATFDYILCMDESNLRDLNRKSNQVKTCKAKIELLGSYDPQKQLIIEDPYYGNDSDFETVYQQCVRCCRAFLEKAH
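Test system – LMPTP-A enzyme · Amount – LMPTP-A at 0.625 nM final in the reaction · Buffer or medium – Bis-Tris pH 6.0, DTT, detergent · Reagent – OMFP 400 µM · Doses – single 20 µM dose · Schedule – reaction 50 min, room temperature, dark · Detection – fluorescence intensity of OMFP turnover product · Evaluation – percent inhibition versus substrate-only and uninhibited controls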
DNMT1 block: inhibitors of human DNMT1; DNMT1 molecular beacon, Hinp1I cleavage, fluorescence; inhibition (reported as % activation of signal), % at 10 µM; 360,000 tested, 0.83% active; AID 588458; in the data active means inhibition above about 50%
Scp-1 inhibitor: Scp-1 (human) phosphatase inhibition | Q9GZU7 | Recombinant Scp1, phosphopeptide, malachite green phosphate absorbance | inhibition, % at 20 µM | 340,000 tested, 0.88% active;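 active means inhibition above about 50% at 20 µM, limit read from the data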
Target sequence (Q9GZU7 76-261 limits assumed): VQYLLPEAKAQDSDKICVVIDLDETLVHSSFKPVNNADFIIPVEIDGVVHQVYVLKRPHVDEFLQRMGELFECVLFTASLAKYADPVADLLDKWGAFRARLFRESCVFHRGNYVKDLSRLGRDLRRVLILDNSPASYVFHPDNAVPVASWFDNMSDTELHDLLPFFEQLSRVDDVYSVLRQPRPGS
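System: SCP-1 catalytic domain; Reagent: Phospho 17-mer peptide substrate; Doses: one concentration, 20 µM, with 1.0% DMSO; Incubation: 45 min room-temperature reaction, 5 min colour, 30 min stabiliser; Signal: Phosphate-binding colour reagent, absorbance read at 630 nm.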
STEP block: inhibitors of human striatal-enriched phosphatase STEP. P54829. recombinant STEP, OMFP fluorogenic substrate, fluorescence. inhibition, % at 20 µM. 360,000 tested, 0.25% active;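 active means inhibition at 20 µM, scaled per plate between control wells, above about 37%, limit read from the data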
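Material: STEP (striatal-enriched tyrosine phosphatase) enzyme, cell-free | Medium: 50 mM Bis-Tris pH 6.0 with 2.5 mM DTT and 0.005% Tween 20 | Read-out: Percent inhibition scaled to no-enzyme and uninhibited-enzyme controls, plate-pattern corrected | Signal: Fluorescence read at 480 nm ex / 540 nm em | Times: 20 min reaction, room temperature, in the dark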
SUMO1-SIM PPI: alters human SUMO1 binding to SIM partners; 360,000 tested, 0.33% active; AID 602429; inhibition, % at 20 µM; SUMO1 binding to a labelled peptide, TR-FRET, 1 h; in the data active means inhibition above about 37%
Target sequence (P63165 whole entry, looked up): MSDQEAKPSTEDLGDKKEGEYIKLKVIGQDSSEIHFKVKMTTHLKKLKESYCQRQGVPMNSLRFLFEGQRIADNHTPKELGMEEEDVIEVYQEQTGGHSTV
DNMT1 interf DR: counter-screen for DNMT1 inhibitors: spectral interference, dose response | shares compounds with DNMT1 block | molecular beacon fluorescence | 200 tested, under 10 active | IC50, µM; call rule not given here
DNMT1 confirm: confirmation of human DNMT1 inhibitors | shares compounds with DNMT1 block | DNMT1 molecular beacon HinP1I cleavage, fluorescence | inhibition, % at 10 µM | 2,300 tested, 8% active | AID 602385;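 active means average inhibition of at least 30% in the single-concentration confirmation test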
Beacon interf: beacon fluorescence artifact counter-screen. shares compounds with DNMT1 block. DNMT1 molecular beacon spectral interference counterscreen, fluorescence 485/520. activation (fluorescence interference), % at 10 µM. 2,300 tested, 1% active. AID 602387;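 active means activation of at least 30% at 10 µM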;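 further: DNMT1 catalytic domain with a HinP1I cleavage step and a FAM/dabcyl DNA beacon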
A number is an active result; – = inactive; · = not tested or not shown. Hits are enriched below; roughly 1.7% of the tested compounds scored in any of these assays.

SMILES | LMPTP inh | DNMT1 block | Scp-1 inhibitor | STEP block | SUMO1-SIM PPI | DNMT1 confirm | Beacon interf | others
COc1ccc(N2CCN(C(CNC(=O)C(=O)NCCc3c[nH]c4ccccc34)c3ccco3)CC2)cc1 (stereo unspecified) | – | 78 | – | – | – | – | –
COc1ccc(/C=N/Nc2cc(N3CCCC3)nc(N3CCCC3)n2)cc1 | – | 58 | – | – | – | – | –
O/N=C1/CCc2cccc3cccc1c23 | – | – | – | – | – | · | ·
O=C(Nc1cccc(S(=O)(=O)N2CCOCC2)c1)c1cc(S(=O)(=O)N2CCOCC2)c(Cl)cc1Cl | – | – | – | – | – | · | ·
COc1ccc(NC(=O)c2ccccc2NC(=O)COc2ccccc2)cc1 | – | 54.6 | – | – | – | – | –
Cn1c(=O)[nH]c(=O)c2c1nc(SCCN1CCCCC1)n2Cc1ccccc1 | – | – | – | – | – | · | ·
O=C(C[C@H]1C/C=C\C[C@H](Cc2ccc(F)cc2)C(=O)O[C@@H](c2ccccc2)CNC1=O)N[C@@H](CO)Cc1ccccc1 | – | 63 | – | – | – | – | –
NC(=O)c1cc(S(=O)(=O)NCc2ccc(F)cc2)cs1 | – | – | – | – | – | · | ·
CC(=O)NCCNC(=O)c1ccc(NC2=NC3CS(=O)(=O)CC3S2)cc1 (stereo unspecified) | – | – | – | – | – | · | ·
Cc1cc(-c2ccc([N+](=O)[O-])cc2)nc2ccccc12 | – | – | – | – | – | · | ·
CSc1nc(C)cc(OCCNS(=O)(=O)c2cc(C)ccc2C)n1 | – | 67.0 | – | – | – | – | –
CCOc1cc(/C=C2\C(=O)NN(c3ccccc3)C2=O)cc([N+](=O)[O-])c1O | – | 67.7 | – | – | – | – | –
O=C(CSc1nc(-c2ccccc2)nc2ccccc12)Nc1cccc(C(=O)O)c1 | – | – | – | – | – | · | ·
C[C@@H]1CN([C@@H](C)CO)C(=O)CCCn2nncc2CO[C@@H]1CN(C)S(=O)(=O)c1ccc(C#N)cc1 | – | – | · | – | – | · | ·
COc1ccc(C(C)(O)c2nc(-c3ccc(Cl)cc3)cs2)cc1 (stereo unspecified) | – | – | · | – | – | · | ·
CCOC(=O)/C=c1/s/c(=C/c2ccc3cc(OC)ccc3c2)c(=O)n1CC(=O)NCC1CCCO1 (stereo unspecified) | – | 53.8 | – | – | – | – | –
C=CCn1c(C)cc(C(=O)Cn2ncc(Cl)c(Cl)c2=O)c1C | – | 103 | – | – | – | – | –
Cc1cc(C)c(S(=O)(=O)/N=C2\C=C(NS(=O)(=O)c3ccccc3)C(=O)c3ccccc32)c(C)c1 | – | – | – | – | – | · | ·
O=C(/C=C/c1ccco1)Nc1cccc(C(=O)Nc2ccccc2C(=O)O)c1 | – | 86 | 58 | – | 53 | – | –
COc1ccc(OC)c(NC(=O)COC(=O)c2ccc(S(=O)(=O)N3CCCCC3)cc2)c1 | – | – | · | – | – | · | ·
O=C(COC(=O)CNC(=O)c1cccc(OC(F)F)c1)NCc1ccc2c(c1)OCO2 | – | – | – | – | – | · | ·
CC(=O)Nc1ccc(-n2nnnc2SCC(=O)NC2CCCC2)cc1 | – | – | – | – | – | · | ·
Cc1cc(/C=C2\SC(=S)NC2=O)c(C)n1C | – | 92 | – | – | 43 | – | –
O=C(O)c1ccc(-c2ccc(/C=C3\NC(=O)N(Cc4ccc(Cl)cc4)C3=O)o2)cc1Cl | – | 88.5 | 81.2 | 49.1 | – | 60.3 | – | DNMT1 interf DR=–
C/C=C/C=C\C(=O)Nc1cccc(C2=NOC3(C2)C[C@H](C(N)=O)N(C(=O)/C=C/C)C3)c1 (stereo partly specified) | – | – | – | – | – | · | ·
SMILES | LMPTP inh | DNMT1 block | Scp-1 inhibitor | STEP block | SUMO1-SIM PPI | DNMT1 confirm | Beacon interf | others
CCCCCCCCN1[C@@H](CC(=O)OC)c2cc(F)ccc2S1(=O)=O | 52 | 82 | – | – | – | – | –
CC(=O)Nc1cc(-c2ccccc2N(C)C)cn2c(-c3ccc(S(C)(=O)=O)cc3)cnc12 | – | 189 | · | – | – | – | –
O=C1NN(c2ccc(Cl)cc2)C(=O)/C1=C\c1ccc(-c2cccc(C(=O)O)c2)o1 | 82 | 95 | 94 | 97 | 40 | 34 | – | DNMT1 interf DR=–
CCCCn1nnnc1NCc1ccc(N2CCCC2)cc1 | – | 70 | – | – | – | – | –
Cc1ccc(-c2nnc(Nc3cccc(O)c3)c3ccccc23)cc1S(=O)(=O)NCCO | – | 89.8 | – | – | – | – | –
O=C(NCc1ccc2c(c1)OCO2)C1CCN(C(=O)Nc2ccc(Cl)cc2)CC1 | – | 75 | – | – | – | – | –
COc1ccccc1-n1c(SCC(=O)NCc2ccc3c(c2)OCO3)nc2cc([N+](=O)[O-])ccc21 | – | 89.8 | – | – | – | – | –
O=C1C(Cl)=C(N2CCCC2)C(=O)N1c1ccc(F)cc1 | – | 71.8 | – | – | – | – | –
NCCCCCNC(=O)c1[nH]cnc1C(=O)N[C@@H](Cc1ccccc1)C(=O)OCc1ccccc1 | – | – | – | – | – | · | ·
COc1cccc(N(C(=O)Cn2nnc(-c3cccs3)n2)C(C(=O)NC2CCCCC2)c2ccncc2)c1 (stereo unspecified) | – | 68 | – | – | – | – | –
Clc1ccc(Oc2ncnc3oc(-c4ccccc4)cc23)cc1 | – | 56.2 | – | – | – | – | –
COc1ccccc1NC(=O)Cn1cncc1-c1ccc([N+](=O)[O-])cc1 | – | – | – | – | – | · | ·
Cc1c(=O)n(OCc2cccc(F)c2)c2ccccc2[n+]1[O-] | – | – | – | – | – | · | ·
Cc1nn(CCO)c2nc(-c3cccs3)cc(C(F)(F)F)c12 | – | 60.3 | – | – | – | – | –
O=C(O)c1cnn(-c2nc(-c3ccc(Br)cc3)cs2)c1C(F)(F)F | – | – | – | – | – | · | ·
N/C(CSc1ccc(Cl)cc1)=N\S(=O)(=O)c1ccc(Cl)cc1 | – | 73.1 | – | – | – | – | –
COc1cc(OC)cc(C(=O)Nc2cc(C)nn2-c2ccccc2)c1 | – | – | – | – | – | · | ·
CCC(CCCO)CCC[C@H](C)CCC1OCCO1 (stereo partly specified) | – | 59 | – | – | – | – | –

Screening results: PubChem, Sanford-Burnham Center for Chemical Genomics
